In ChEMBL document CHEMBL5661979, “Pharmacological inhibition of BMK1 suppresses tumor growth through promyelocytic leukemia protein” (Cancer Cell, 2010) one finds IC50, inhibition and Activity data, which are given here for 1 compound.

Calls of active or inactive are those of the source. The rule behind the calls is not given here.

The target in test [1] is Serine/threonine-protein kinase Nek7 (Homo sapiens, UniProt Q8TDX7). The test can be described thus: Inhibition of NEK7 in human HeLa cells lysate pre incubated for 15 mins followed by ATP acyl phosphate probe addition and measured after 10 mins by LC-MS/MS analysis. It counts as subcellular.
In test [2] the target is Ribosomal protein S6 kinase alpha-1 (Homo sapiens, UniProt Q15418). The test can be described thus: Inhibition of RSK1 domain 2 K1 site in human HeLa cells lysate at 10 uM pre incubated for 15 mins followed by ADP acyl phosphate probe addition and measured after 10 mins by LC-MS/MS analysis relative to control. The test is classed as subcellular. The settings on record: time 25.0 min.

The nature of test [3]: Inhibition of MST4/YSK1 in human HeLa cells lysate pre incubated for 15 mins followed by ATP acyl phosphate probe addition and measured after 10 mins by LC-MS/MS analysis. It counts as subcellular.
The target of test [4] is Phosphatidylinositol 3-kinase catalytic subunit type 3 (Homo sapiens, UniProt Q8NEB9). The test can be described thus: Inhibition of PIK3C3 in human HeLa cells lysate at 2 uM pre incubated for 15 mins followed by ATP acyl phosphate probe addition and measured after 10 mins by LC-MS/MS analysis relative to control. The test is classed as subcellular. The conditions noted are these: time 25.0 min.

Test [5] deals with Serine/threonine-protein kinase B-raf (Homo sapiens, UniProt P15056). The test can be described thus: Inhibition of BRAF in human HeLa cells lysate pre incubated for 15 mins followed by ADP acyl phosphate probe addition and measured after 10 mins by LC-MS/MS analysis. It counts as subcellular. An outline of the steps: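 KiNativ-type profiling in HeLa lysate (5 mg/mL total protein). Lysate preincubated 15 min with inhibitor at 50, 10, 2, 0.8 or 0 μM, then ATP or ADP acylphosphate probe added (5 μM final) for 10 min. Reaction stopped with urea and analysed by targeted MS, using up to four fragment ions per kinase peptide-probe conjugate. % inhibition calculated against untreated lysate. Duplicate reactions.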

A short description of test [6]: Inhibition of PCTAIRE2/3 in human HeLa cells lysate at 50 uM pre incubated for 15 mins followed by ADP acyl phosphate probe addition and measured after 10 mins by LC-MS/MS analysis relative to control. The settings on record: 25 min, condition cancer.
The target in test [7] is T1, Phosphatidylinositol 5-phosphate 4-kinase type-2 gamma (Homo sapiens) (UniProt Q8TBX8).
T1 sequence (whole entry): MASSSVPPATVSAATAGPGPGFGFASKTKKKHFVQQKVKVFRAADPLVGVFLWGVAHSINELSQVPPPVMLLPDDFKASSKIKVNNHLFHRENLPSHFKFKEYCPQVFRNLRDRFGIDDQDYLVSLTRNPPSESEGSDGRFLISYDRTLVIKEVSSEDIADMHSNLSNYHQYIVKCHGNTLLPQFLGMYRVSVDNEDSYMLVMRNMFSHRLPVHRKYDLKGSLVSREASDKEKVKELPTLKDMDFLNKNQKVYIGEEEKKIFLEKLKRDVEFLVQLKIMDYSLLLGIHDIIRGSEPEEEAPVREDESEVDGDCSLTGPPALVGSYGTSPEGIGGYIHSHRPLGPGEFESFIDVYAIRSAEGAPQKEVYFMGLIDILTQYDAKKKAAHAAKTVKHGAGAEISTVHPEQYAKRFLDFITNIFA
The test can be described thus: Inhibition of PIP5K2C LIP2 site in human HeLa cells lysate at 50 uM pre incubated for 15 mins followed by ATP acyl phosphate probe addition and measured after 10 mins by LC-MS/MS analysis relative to control. The test is classed as subcellular. The settings on record: time 25.0 min.

Test [8] in a line: Inhibition of NEK6/7 in human HeLa cells lysate at 2 uM pre incubated for 15 mins followed by ATP acyl phosphate probe addition and measured after 10 mins by LC-MS/MS analysis relative to control. The conditions noted are these: 25 min, condition cancer.
The target in test [9] is Tyrosine-protein kinase Fer (Homo sapiens, UniProt P16591). The test can be described thus: Inhibition of FER in human HeLa cells lysate at 10 uM pre incubated for 15 mins followed by ATP acyl phosphate probe addition and measured after 10 mins by LC-MS/MS analysis relative to control. It counts as subcellular. The settings on record: time 25.0 min.
In test [10] the target is Tyrosine-protein kinase CSK (Homo sapiens, UniProt P41240). The test can be described thus: Inhibition of CSK in human HeLa cells lysate at 10 uM pre incubated for 15 mins followed by ATP acyl phosphate probe addition and measured after 10 mins by LC-MS/MS analysis relative to control. The test is classed as subcellular. The conditions noted are these: time 25.0 min.
The target of test [11] is Serine/threonine-protein kinase mTOR (Homo sapiens, UniProt P42345). The test can be described thus: Inhibition of FRAP in human HeLa cells lysate at 2 uM pre incubated for 15 mins followed by ATP acyl phosphate probe addition and measured after 10 mins by LC-MS/MS analysis relative to control. The test is classed as subcellular. The settings on record: time 25.0 min.

Test [12] concerns the target Proto-oncogene tyrosine-protein kinase ROS (Homo sapiens) (UniProt P08922). The test can be described thus: Inhibition of ROS1 (unknown origin) assessed as remaining activity at 10 uM by ATP-competition binding assay relative to control.
A short description of test [13]: Inhibition of PCTAIRE2/3 in human HeLa cells lysate at 2 uM pre incubated for 15 mins followed by ADP acyl phosphate probe addition and measured after 10 mins by LC-MS/MS analysis relative to control. The settings on record: 25 min, condition cancer.
Test [14] is described as follows: Inhibition of CK1g1/g2/g3 in human HeLa cells lysate at 10 uM pre incubated for 15 mins followed by ADP acyl phosphate probe addition and measured after 10 mins by LC-MS/MS analysis relative to control. The conditions noted are these: 25 min, condition cancer.
The target of test [15] is T1, Phosphatidylinositol 5-phosphate 4-kinase type-2 gamma (Homo sapiens). The test can be described thus: Inhibition of PIP5K2C LIP2 site in human HeLa cells lysate at 2 uM pre incubated for 15 mins followed by ATP acyl phosphate probe addition and measured after 10 mins by LC-MS/MS analysis relative to control. The settings on record: time 25.0 min. It counts as subcellular.

In test [16] the target is Serine/threonine-protein kinase Nek1 (Homo sapiens, UniProt Q96PY6). The test can be described thus: Inhibition of NEK1 in human HeLa cells lysate pre incubated for 15 mins followed by ATP acyl phosphate probe addition and measured after 10 mins by LC-MS/MS analysis. The test is classed as subcellular.
The test system of test [17] is HeLa. The test can be described thus: Antitumor activity against human HeLa cells xenografted in NOD/SCID mouse assessed as reduction tumor growth at 50 mg/kg, ip administered for 28 days. The settings on record: time 28.0 day. It counts as functional, organism-based. A digest of the protocol:
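HeLa cells (5×10^5, in DMEM) were injected s.c. into the right flank of 6-week-old Nod/Scid mice on day 0. Dosing was 50 mg/kg i.p. twice daily, starting on day 1, 7 or 14 and continuing to day 28; controls received carrier. 6 mice per treated group. Tumors were measured every 2–3 days.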

The target in test [18] is Cyclin-dependent kinase 2 (Homo sapiens, UniProt P24941). The test can be described thus: Inhibition of CDK2 in human HeLa cells lysate at 50 uM pre incubated for 15 mins followed by ATP acyl phosphate probe addition and measured after 10 mins by LC-MS/MS analysis relative to control. The settings on record: time 25.0 min. It counts as subcellular. An outline of the steps: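 KiNativ profiling in HeLa lysate (5 mg/mL total protein). Lysate incubated 15 min with inhibitor at 50, 10, 2, 0.8 or 0 μM. ATP or ADP acylphosphate probe then added (5 μM final) and reacted 10 min. Reaction stopped with urea and analysed by targeted MS, using up to four fragment ions per kinase peptide-probe conjugate. % inhibition taken against untreated lysate. Run in duplicate.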

Serine/threonine-protein kinase Nek1, sequence (Q96PY6 whole entry): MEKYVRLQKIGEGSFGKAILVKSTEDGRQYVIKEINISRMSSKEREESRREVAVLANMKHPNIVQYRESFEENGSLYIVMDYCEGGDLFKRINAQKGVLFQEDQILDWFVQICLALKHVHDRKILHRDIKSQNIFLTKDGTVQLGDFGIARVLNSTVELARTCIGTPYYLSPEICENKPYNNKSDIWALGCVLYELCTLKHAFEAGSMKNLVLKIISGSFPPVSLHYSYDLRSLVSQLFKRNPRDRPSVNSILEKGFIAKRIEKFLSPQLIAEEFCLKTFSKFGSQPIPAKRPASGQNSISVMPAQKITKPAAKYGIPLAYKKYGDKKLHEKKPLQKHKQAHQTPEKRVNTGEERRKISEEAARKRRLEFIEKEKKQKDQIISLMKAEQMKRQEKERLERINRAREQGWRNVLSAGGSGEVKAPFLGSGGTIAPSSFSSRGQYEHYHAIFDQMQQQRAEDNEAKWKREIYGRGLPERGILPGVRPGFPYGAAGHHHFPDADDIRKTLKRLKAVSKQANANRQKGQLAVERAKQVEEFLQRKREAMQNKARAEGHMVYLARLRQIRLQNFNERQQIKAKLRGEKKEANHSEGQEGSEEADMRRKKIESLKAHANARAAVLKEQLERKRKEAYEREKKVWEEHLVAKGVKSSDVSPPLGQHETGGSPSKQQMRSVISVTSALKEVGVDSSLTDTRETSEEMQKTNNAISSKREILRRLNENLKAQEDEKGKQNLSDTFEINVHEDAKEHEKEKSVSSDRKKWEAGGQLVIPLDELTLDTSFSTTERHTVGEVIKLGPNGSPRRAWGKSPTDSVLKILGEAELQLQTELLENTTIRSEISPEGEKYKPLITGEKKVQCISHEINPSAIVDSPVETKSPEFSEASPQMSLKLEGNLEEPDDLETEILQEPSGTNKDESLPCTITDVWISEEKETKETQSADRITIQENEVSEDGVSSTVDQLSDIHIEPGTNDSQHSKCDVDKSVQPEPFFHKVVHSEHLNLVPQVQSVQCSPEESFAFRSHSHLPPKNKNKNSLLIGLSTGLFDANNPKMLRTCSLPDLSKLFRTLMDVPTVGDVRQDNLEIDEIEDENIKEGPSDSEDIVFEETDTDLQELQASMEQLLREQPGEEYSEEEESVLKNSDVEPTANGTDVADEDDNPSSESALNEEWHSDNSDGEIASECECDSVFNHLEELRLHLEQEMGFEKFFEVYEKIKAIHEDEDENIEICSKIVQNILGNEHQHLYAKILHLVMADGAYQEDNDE
Ribosomal protein S6 kinase alpha-1, sequence (Q15418 whole entry, the tested form may be a part): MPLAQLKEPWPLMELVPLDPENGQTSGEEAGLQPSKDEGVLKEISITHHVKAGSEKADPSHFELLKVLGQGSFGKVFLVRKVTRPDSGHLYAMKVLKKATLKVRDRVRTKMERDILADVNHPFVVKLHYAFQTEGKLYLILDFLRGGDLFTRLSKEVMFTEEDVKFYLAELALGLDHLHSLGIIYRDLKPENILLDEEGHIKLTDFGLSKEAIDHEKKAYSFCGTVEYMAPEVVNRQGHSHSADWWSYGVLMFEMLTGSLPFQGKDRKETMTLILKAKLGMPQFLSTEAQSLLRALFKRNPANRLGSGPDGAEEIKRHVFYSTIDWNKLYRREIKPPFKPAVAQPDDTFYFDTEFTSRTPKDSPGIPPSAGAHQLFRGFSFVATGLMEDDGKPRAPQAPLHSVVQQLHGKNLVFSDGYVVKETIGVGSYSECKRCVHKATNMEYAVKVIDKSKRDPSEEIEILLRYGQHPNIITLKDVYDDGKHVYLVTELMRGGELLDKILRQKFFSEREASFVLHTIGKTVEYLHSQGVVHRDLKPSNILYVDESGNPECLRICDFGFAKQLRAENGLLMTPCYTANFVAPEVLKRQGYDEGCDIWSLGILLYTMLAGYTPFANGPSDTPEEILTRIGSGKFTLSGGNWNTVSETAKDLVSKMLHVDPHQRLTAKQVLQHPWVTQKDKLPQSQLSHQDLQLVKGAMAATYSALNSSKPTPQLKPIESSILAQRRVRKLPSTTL
Tyrosine-protein kinase Fer, sequence (P16591 whole entry, looked up): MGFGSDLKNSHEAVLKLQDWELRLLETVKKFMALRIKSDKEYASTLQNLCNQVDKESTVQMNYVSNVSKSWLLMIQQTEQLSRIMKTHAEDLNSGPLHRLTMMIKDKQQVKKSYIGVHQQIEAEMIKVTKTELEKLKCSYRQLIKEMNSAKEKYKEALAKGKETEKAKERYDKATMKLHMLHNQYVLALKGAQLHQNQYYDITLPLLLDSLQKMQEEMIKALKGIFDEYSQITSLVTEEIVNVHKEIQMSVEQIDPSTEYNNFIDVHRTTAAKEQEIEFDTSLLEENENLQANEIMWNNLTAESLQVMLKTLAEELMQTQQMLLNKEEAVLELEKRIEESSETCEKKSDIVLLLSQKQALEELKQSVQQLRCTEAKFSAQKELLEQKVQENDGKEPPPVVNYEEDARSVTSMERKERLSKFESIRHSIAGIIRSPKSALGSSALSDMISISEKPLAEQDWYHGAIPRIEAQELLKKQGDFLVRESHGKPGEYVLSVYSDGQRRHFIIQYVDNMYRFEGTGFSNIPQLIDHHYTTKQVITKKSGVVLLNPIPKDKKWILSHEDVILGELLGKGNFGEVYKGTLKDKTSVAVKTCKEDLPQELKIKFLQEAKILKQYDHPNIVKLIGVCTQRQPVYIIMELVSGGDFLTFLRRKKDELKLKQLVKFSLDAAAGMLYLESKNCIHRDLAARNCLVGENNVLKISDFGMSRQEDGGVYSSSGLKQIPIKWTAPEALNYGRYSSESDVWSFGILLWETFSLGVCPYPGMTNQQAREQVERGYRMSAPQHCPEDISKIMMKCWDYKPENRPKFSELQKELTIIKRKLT
Tyrosine-protein kinase CSK, sequence (P41240 2-450 limits assumed): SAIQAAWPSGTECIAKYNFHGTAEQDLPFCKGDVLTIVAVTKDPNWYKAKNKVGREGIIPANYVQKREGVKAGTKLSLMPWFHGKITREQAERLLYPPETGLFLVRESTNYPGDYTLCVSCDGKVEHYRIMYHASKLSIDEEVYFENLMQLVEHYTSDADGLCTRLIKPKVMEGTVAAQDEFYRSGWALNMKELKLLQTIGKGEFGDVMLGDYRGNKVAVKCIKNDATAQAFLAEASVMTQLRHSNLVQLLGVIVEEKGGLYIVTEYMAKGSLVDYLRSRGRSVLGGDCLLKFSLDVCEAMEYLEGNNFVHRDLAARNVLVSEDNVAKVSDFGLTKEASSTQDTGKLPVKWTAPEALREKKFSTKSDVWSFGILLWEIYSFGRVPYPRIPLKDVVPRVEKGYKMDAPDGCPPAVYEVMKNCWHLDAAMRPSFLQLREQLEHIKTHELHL
Phosphatidylinositol 3-kinase catalytic subunit type 3, sequence (Q8NEB9 whole entry): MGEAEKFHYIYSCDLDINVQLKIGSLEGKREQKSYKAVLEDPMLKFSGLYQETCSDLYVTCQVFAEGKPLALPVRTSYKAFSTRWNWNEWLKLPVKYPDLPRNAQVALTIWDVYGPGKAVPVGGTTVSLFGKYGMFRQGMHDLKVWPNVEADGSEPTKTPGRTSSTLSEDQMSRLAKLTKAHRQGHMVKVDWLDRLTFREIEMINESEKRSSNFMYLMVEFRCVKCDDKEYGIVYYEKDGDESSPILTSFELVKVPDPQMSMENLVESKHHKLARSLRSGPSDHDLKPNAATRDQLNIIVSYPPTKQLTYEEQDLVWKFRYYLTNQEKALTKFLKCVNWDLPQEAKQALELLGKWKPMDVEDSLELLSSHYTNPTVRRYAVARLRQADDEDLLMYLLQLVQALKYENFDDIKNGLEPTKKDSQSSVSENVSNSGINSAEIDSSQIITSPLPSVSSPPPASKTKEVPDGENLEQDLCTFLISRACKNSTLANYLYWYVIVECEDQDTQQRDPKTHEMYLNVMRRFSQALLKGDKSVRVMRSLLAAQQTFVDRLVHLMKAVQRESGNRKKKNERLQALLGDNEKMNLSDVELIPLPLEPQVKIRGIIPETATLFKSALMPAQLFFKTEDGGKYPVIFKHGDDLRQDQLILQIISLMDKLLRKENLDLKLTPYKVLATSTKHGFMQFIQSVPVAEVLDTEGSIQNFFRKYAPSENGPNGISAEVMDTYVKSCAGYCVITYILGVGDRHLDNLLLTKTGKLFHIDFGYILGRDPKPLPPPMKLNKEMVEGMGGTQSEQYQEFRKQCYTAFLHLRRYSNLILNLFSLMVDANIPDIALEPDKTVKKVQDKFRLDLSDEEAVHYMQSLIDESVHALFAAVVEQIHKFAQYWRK
Serine/threonine-protein kinase Nek7, sequence (Q8TDX7 whole entry, the tested form may be a part): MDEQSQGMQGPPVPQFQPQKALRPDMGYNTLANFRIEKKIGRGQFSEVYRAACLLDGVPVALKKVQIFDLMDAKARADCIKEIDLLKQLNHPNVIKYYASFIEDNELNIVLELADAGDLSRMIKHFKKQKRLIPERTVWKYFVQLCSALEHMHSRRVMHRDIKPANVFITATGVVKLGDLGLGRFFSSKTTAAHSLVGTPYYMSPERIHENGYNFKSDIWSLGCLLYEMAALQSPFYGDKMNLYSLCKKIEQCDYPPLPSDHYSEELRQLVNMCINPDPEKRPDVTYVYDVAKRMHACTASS

In the case of `CCOc1cc(N2CCC(O)CC2)ccc1Nc1ncc2c(n1)N(C)c1ccccc1C(=O)N2C`, the IC50 in test [1], in test [3], in [5] and in test [16] was more than 50 µM in each case. Further, the inhibition (usually the drop in the measured response relative to a control, in per cent) was 23.4% in test [2]; -0.4% in test [4]; 12.7% in test [7]; 0% in [9]; -3.4% in test [10]; 4.6% in test [11]. Further, the inhibition was 0.7% in [15] and -1.9% in [18]. Moreover, the inhibition at 50 µM in test [6] was -8.7%. Besides, the inhibition at 2 µM in [8] is -4.1%; in test [13], 10.1%. Moreover, the Activity in test [12] was 15%. The inhibition at 10 µM in test [14] worked out at 18.1%. Also, in test [17], the result was Active.
